# Compounds with a hit are over-represented: about 1.9% of the library has one in this group of screens.
# CHRM4 agonist – CHRM4 agonism in calcium assay; P08173; CHO-K1 hM4/Gqi5, Fluo-8 calcium fluorescence; vehicle 0%, full acetylcholine response 100%; activation, % at 3 µM; 0.14% of 360,000 active;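 active means activation above the run mean over all test wells plus 3 SD, cut at about 32% in these data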;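 further: peak over basal fluorescence ratio per well then scaled between controls; 0% = DMSO wells and 100% = acetylcholine at EC100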
# Target sequence (P08173 whole entry, looked up): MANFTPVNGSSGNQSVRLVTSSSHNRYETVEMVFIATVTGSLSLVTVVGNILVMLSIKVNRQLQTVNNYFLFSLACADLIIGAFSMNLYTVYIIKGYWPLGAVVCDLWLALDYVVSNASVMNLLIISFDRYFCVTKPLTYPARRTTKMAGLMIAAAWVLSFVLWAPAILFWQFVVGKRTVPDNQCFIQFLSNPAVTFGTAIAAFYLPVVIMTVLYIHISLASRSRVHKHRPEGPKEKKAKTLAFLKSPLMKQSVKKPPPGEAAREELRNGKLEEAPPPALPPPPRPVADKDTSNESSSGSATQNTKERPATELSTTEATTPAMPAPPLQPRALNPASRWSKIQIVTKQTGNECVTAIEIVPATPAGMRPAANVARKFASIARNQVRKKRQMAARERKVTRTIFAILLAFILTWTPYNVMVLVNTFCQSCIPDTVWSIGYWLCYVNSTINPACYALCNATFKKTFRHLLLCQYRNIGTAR
# M5 antag – antagonists of human muscarinic M5 receptor (CHRM5). P08912. CHO-hM5 cells, Fluo-8 calcium fluorescence, ACh EC80. inhibition, % at 3 µM. 0.59% of 360,000 active;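 active means inhibition above a per-plate cutoff, the mean of that plate's test compounds plus 3 SD, cut at about 27% in these data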;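 further: 0% = acetylcholine EC80 with DMSO and 100% = DMSO without agonist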
# M5 PAM – potentiates acetylcholine response at human M5 receptor; P08912; CHO-K1 hM5, Fluo-8 calcium, ACh EC20 PAM; 0% = ACh EC20, 100% = ACh EC100; activation, % at 3 µM; 0.3% of 360,000 active; AID 624038;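 active means activation above the run cutoff, the mean activation of all test compounds plus 3 SD, cut at about 18% in these data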
#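 System: CHO-K1 cell line with stable human muscarinic M5 receptor expression | Also added: EC20 acetylcholine as agonist stimulus | Compound: One concentration, 3 µM final (nominal) | Timing: Fluo-8 loading 80 min at 37 °C plus 30 min room temperature | Measured by: Fluo-8 calcium dye fluorescence, kinetic read | Read-out basis: % activation, ACh-normalized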
# M4 PAM – positive allosteric modulators of human muscarinic M4 receptor; P08173; CHO-K1 hM4/Gqi5, Fluo-8 calcium fluorescence, ACh EC20; 0% = ACh EC20, 100% = maximal ACh; activation, % at 3 µM; 0.4% of 360,000 active; AID 624126;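 active means activation above its plate's cutoff, the mean activation of sample wells plus 3 SD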
# CHRM5 agonist – CHRM5 agonism in calcium assay; 0.19% of 360,000 active; AID 624037; P08912; CHO-K1 hM5 cells, Fluo-8 calcium fluorescence; 0% DMSO wells, 100% maximal acetylcholine response; activation, % at 3 µM;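 active means activation above the run's mean over test compounds plus 3 SD, cut at about 23% in these data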;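 further: signal is peak over basal fluorescence ratio across the kinetic read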
# CHRM4 antagonist – CHRM4 antagonism in calcium assay | P08173 | CHO-hM4 cells, ACh EC80, Fluo-8 calcium fluorescence | inhibition, % at 3 µM | 0.73% of 360,000 active | AID 624125;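 active means inhibition above its plate's cutoff, the mean inhibition of sample wells plus 3 SD, cut at about 27% in these data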;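 further: 0% = acetylcholine EC80 with DMSO and 100% = DMSO without agonist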
# An asterisk follows results filed as active.
SMILES,CHRM4 agonist,M5 antag,M5 PAM,M4 PAM,CHRM5 agonist,CHRM4 antagonist
CC1(C)CC(=O)C(N=Nc2cccc(S(=O)(=O)N3CCOCC3)c2)=C(O)C1,3,1,-2,25*,-18,-8
CCc1noc(N)c1C(=O)Nc1ccc(F)c(Cl)c1,1,-10,22*,3,-5,-1
Cc1ccc(S(=O)(=O)CC(=O)NCc2ccc(Cl)cc2)cc1,1,4,1,7,-1,-7
COc1ccc(S(=O)(=O)N(CC(=O)N2CCOCC2)c2ccc(F)cc2)cc1OC,1,15,-1,-6,2,9
O=S(=O)(NC1CCCC1)c1ccc(S(=O)(=O)N2CCc3ccccc32)cc1,22,29*,-15,-16,8,29*
COc1ccccc1N1CCN(CCN2C(=O)C3CCCCN3C2=O)CC1 (stereo unspecified),0,6,-4,-6,-11,9
CCc1nnc(NC(=O)CCC(=O)NCc2ccccc2Cl)s1,1,-4,7,-1,1,-8
CN(C)c1ccc(C=c2c3ccccc3n3c2c2ccccc2[n+]3C)cc1,4,22,-9,-8,-7,33*
Cn1cc(Cl)c(C(=O)OCC(=O)Nc2ccccc2)n1,1,47*,-1,12,6,1
CCCCNc1c(-c2ccc(OC)c(SC3CCCCC3)c2)nc2ccc(C)cn12,15,40*,-35,-10,-2,78*
COC(=O)c1[nH]c2ccc(F)cc2c1NS(=O)(=O)c1ccc(F)c(C)c1,5,20,-10,-31,-5,40*
CCC(C)NC(=O)c1cnn2c(C)c3c(nc12)CCCC3 (stereo unspecified),-2,-1,-3,39*,-5,18
O=C(CCNC(=O)c1ccc(Br)cc1)NNC(=O)c1ccccc1O,1,9,-3,-2,2,8
O=C(/C=C/c1ccccc1)NC(NC(=S)Nc1ccc(Cl)cc1Cl)C(Cl)(Cl)Cl (stereo unspecified),11,34*,-19,-24,1,9
CC1(C(=O)NC(=S)NNC(=O)c2ccncc2)CCCCC1,44*,1,-12,-4,9,-14
OC(CCN1CCC2CCC(C2)C1)c1ccc(Br)cc1 (stereo unspecified),-1,4,-12,-13,-11,37*
Cc1ccc(CN2CCN(Cc3cn[nH]c3-c3cccc(F)c3)CC2CCO)o1 (stereo unspecified),1,-1,7,4,4,-7
COC(=O)C(Cc1ccc(OC(=O)c2ccc(Cl)cc2)cc1)N1Cc2ccccc2C1=O (stereo unspecified),10,30*,-25,-13,-2,28*
CCc1ccc(Nc2n[n+](-c3ccccc3)c(-c3ccc(N(CC)CC)cc3)s2)cc1,42*,36*,-16,-9,19,30*
COC(=O)CSc1ncnc2c1sc1nc(N3CCOCC3)c3c(c12)CCCC3,1,-2,-2,4,-3,5
CCN(CC)c1ccc2nc3ccc(N)cc3[n+](-c3ccccc3)c2c1,3,4,4,-2,-6,6
Cc1cc(C)c(S(=O)(=O)NCc2cn3ccccc3n2)c(C)c1,2,-9,2,-4,-3,-8
CCCc1nc2ccc(C)cn2c1Cc1cccc(F)c1,3,1,-7,2,-8,-8
CN(C)CCNc1nc(-c2ccccc2F)c2sccc2n1,2,40*,-34,-11,-9,21
CCCCNc1c(-c2ccc(SC3CCCCC3)cc2)nc2ccccn12,6,6,0,0,5,21
SMILES,CHRM4 agonist,M5 antag,M5 PAM,M4 PAM,CHRM5 agonist,CHRM4 antagonist
O=C1Nc2ccc(Cl)cc2C(C#CC2CC2)(C(F)(F)F)O1 (stereo unspecified),-2,4,-11,-15,-2,32*
Cc1cc(C)cc(NS(=O)(=O)c2c(C(=O)N3CCCCCC3)c(C)n(C)c2C)c1,1,5,0,6,-8,-4
Cc1ccc(C(=O)N2CCN(c3ccc(NC(=S)NC(=O)Cc4ccccc4)cc3)CC2)cc1,4,29*,-19,-9,-1,13
COc1ccc(Cl)cc1S(=O)(=O)N1CCC(C(=O)NCCc2ccccc2)CC1,5,2,-3,-5,4,1
NC(=O)C1CCN(Cc2ccc(OCc3ccccc3)cc2)CC1,1,8,-2,-15,-13,21
CCOC(=O)c1c(N/N=C/c2ccncc2)n[nH]c1C,1,0,8,3,-3,4
O=C(CN1C(=O)CSC1=O)c1ccccc1,1,-6,45*,9,-3,-11
Cc1ccc(C)c(C(O)c2ncc(-c3ccccc3F)[nH]2)c1 (stereo unspecified),2,-3,4,-1,3,-2
Cc1onc(-c2ccccc2)c1C(=O)c1c[nH]c(C(=O)NCc2ccccn2)c1,4,2,7,-3,5,1
COc1cc2nc(N3CCN(C(=O)C4COc5ccccc5O4)CC3)nc(N)c2cc1OC (stereo unspecified),5,3,-7,-11,1,29*
COCCCN(C(C)=O)c1nc(-c2ccccc2)cs1,2,-8,4,44*,-4,-21
CN1CCC(=NNC(=O)C(=O)Nc2cccc(Br)c2)CC1,1,32*,-15,0,1,-2
Cc1cc(NC(=O)COC(=O)C2CCCN2C(=O)c2cccs2)no1 (stereo unspecified),2,-12,32*,2,-1,-7
Cc1ccc(NC(=O)NNC(=O)Cn2nc(-c3ccccc3)c(-c3ccccc3)c(C#N)c2=O)cc1,0,-1,-1,7,-6,11
CN(Cc1ccccc1)S(=O)(=O)c1ccc(Cl)c(C(=O)NCc2cccnc2)c1,8,-4,-7,0,1,-7
O=C(COC(=O)c1nc(Cl)ccc1Cl)Nc1ccc(Cl)cc1,4,3,-3,22*,-8,-9
CC(O)CN(CC(C)O)c1ccc2c(c1)Cc1cc([N+](=O)[O-])ccc1-2 (stereo unspecified),90*,73*,-37,-14,527*,34*
N#C/C(=C\c1ccc(Sc2ccc(Cl)cc2)o1)c1nc2ccccc2[nH]1,12,29*,-16,-8,3,12
COc1ccc(CN(CC(=O)NCc2ccc(F)cc2)C(=O)c2csnn2)cc1,2,0,-5,-3,0,5
